# What was measured:
# [1] = biological target: TIR-domain of MyD88 / full length MyD88 (Homo sapiens, UniProt Q99836); assay: Co-IP of MyD88 TIR-domain with full-length MyD88 in HEK293T cells; assay type: cell-based
# Method in brief: (§1)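 HEK293T cells were transfected by Lipofectamine with epitope-tagged MyD88: FLAG full-length plus HA-TIR domain or DD domain. Test compound or DMSO was added 7 h post-transfection, and cells were lysed at 20 h for 20 min at 4 °C in HEPES pH 7.5 buffer with 0.5% NP-40. Cleared lysates underwent FLAG M2 resin IP for 1 h at 4 °C, then immunoblotting with densitometry. Blots represent 4 independent experiments.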
# TIRAP-GyrB = TIRAP-GyrB (UniProt P0AES6+Q99JY1); assay: NF-κB luciferase reporter, TIRAP-GyrB HEK293T cells, coumermycin-induced; assay type: cell-based, human
# Method in brief: (§2)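 HEK293T NF-κB luciferase reporter clones carried three NF-κB sites and GyrB fusions introduced by viral transduction with antibiotic selection. Cells received 100 nM coumermycin A1 plus test compound at 10 concentrations (56 μM–2.8 nM) in triplicate, 0.24% final DMSO. After 24 h, AlamarBlue (1 h, 37 °C) measured viability, then SteadyLite luminescence. Values were normalised to coumermycin alone (0%) and coumermycin + 30 μM PS-1145 (100%).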
# RAW264.7 cells = assay: Toxicity; assay type: cell-based, mouse; details: read-out: TLR9 Toxicity EC50, Table 1
# [2] = biological target: T1, full length human estrogen receptor α (Homo sapiens, UniProt P03372); assay: Competitive radiometric estrogen receptor binding assay, ERα; details: relative binding affinity, estradiol = 100
# T1 sequence (P03372 1-595): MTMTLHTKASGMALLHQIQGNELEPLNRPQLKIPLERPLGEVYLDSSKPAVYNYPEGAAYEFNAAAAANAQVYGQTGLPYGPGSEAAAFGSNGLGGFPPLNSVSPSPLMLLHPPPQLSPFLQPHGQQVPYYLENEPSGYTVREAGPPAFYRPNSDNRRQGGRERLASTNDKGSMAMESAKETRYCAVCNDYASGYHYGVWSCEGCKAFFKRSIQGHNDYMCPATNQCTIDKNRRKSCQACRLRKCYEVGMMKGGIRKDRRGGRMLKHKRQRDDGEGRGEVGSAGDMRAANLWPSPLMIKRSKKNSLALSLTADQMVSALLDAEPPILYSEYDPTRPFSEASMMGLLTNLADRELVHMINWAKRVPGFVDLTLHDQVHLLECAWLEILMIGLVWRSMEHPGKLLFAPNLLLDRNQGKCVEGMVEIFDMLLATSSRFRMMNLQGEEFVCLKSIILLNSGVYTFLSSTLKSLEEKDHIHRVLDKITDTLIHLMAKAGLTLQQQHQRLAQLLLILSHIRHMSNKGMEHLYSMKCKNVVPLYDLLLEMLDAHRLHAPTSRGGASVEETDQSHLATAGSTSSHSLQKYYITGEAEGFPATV
# TLR7 [3] = assay: Western blot of NF-κB- and MAPK-pathway activation after R848; assay type: cell-based, mouse
# Method in brief: (§3)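 Bone-marrow macrophages (6 d culture in L-cell-conditioned medium) were stimulated with the respective agonist with or without test compound. Lysates were immunoblotted for the indicated signaling proteins, with total p38 as loading control. Blots are representative of 3 independent experiments.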
# TLR9 [4] = assay: Western blot of IκBα degradation and MAPK phosphorylation after CpG-DNA; assay type: cell-based, mouse
# Method in brief: as §3
# [5] = biological target: DD-domain of MyD88 / full length MyD88 (Homo sapiens, UniProt Q99836); assay: Co-IP of MyD88 DD-domain with full-length MyD88 in HEK293T cells; assay type: cell-based
# Method in brief: as §1
# TLR2 = assay: Pam3Cys-induced TNFα release from primary macrophages; assay type: cell-based, mouse; details: six hours
# Method in brief: (§4)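 Macrophages came from bone marrow of female C57BL/6 mice, grown 6 d in DMEM with 10% FCS and 30% L-cell-conditioned medium. Cells were stimulated with the respective agonist for 6 h alongside graded test compound concentrations. TNFα in supernatants was measured by ELISA. Means ± SD of 3 independent experiments.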
# MyD88-GyrB = MyD88-GyrB (UniProt P0AES6+Q99836); assay: NF-κB luciferase reporter, MyD88-GyrB HEK293T cells, coumermycin-induced; assay type: cell-based, human
# Method in brief: as §2
# TLR7 [6] = assay: R848-induced TNFα release from primary macrophages; assay type: cell-based, mouse; details: six hours
# Method in brief: as §4
# Dectin-1 [7] = assay: Western blot of signaling after Curdlan; assay type: cell-based, mouse
# Method in brief: as §3
# MyD88 homodimerization = MyD88 homodimerization (UniProt P0AES6+Q99836); assay: Co-immunoprecipitation with MyD88-GyrB in RAW264.7 cells; assay type: cell-based, mouse; details: co-IP
# Dectin-1 [8] = assay: Curdlan-induced TNFα release from primary macrophages; assay type: cell-based, mouse; details: six hours
# Method in brief: as §4
# TLR4 = assay: LPS-induced TNFα release from primary macrophages; assay type: cell-based, mouse; details: six hours
# Method in brief: as §4
# MyD88 signaling complex = MyD88 signaling complex (UniProt P0AES6+Q99836); assay type: cell-based, mouse; details: 10 μM MPP, 1 μM CpG-DNA, RAW264.7
# Method in brief: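 RAW264.7 cells stably expressing FLAG-MyD88-GyrB were SILAC-labelled (light/medium/heavy) in Arg/Lys-free RPMI with 10% dialysed FBS. Heavy cells got 10 μM test compound for 20 min; medium and heavy were then stimulated with 1 μM CpG-DNA for 60 min. […] Quantitative MS gave fold-change versus unstimulated cells, with unique peptides counted.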
# TLR9 [9] = assay: CpG-DNA-induced TNFα release from primary macrophages; assay type: cell-based, mouse; details: six hours
# Method in brief: as §4
# [10] = biological target: full length human estrogen receptor β (Homo sapiens, UniProt Q92731); assay: Competitive radiometric estrogen receptor binding assay, ERβ; details: relative binding affinity, estradiol = 100
# Sequence of full length human estrogen receptor β (Q92731 whole entry): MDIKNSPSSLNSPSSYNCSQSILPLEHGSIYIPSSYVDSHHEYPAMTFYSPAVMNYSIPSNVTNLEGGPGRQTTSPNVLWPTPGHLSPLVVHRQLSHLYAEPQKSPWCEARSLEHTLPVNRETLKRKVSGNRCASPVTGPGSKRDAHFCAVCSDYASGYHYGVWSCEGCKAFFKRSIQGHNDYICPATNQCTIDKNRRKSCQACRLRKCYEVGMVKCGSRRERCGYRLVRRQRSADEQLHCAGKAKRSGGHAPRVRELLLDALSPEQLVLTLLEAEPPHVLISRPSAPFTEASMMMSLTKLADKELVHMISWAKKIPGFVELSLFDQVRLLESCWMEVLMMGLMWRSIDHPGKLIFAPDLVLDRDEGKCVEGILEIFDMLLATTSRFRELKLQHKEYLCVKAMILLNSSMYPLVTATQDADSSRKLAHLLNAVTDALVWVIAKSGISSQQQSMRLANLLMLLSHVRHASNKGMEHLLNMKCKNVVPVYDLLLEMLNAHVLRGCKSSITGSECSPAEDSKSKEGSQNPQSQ
# R848-induced PBMC = details: read-out: IC50 on R848-induced PBMC; cited from earlier work
# [11] = tested on: IL-1β-induced NF-κB activity; details: read-out: IC50 for IL-1β-induced NF-κB activity; cited from earlier work
structure (smiles),measurement,setting,value
"Cc1c(-c2ccc(O)cc2)nn(-c2ccc(O)cc2)c1-c1ccc(OCCN2CCCCC2)cc1 [MPP, methyl-piperidino-pyrazole]",interaction of the TIR-domain with full length MyD88,[1],strongly reduced
same,inhibition of TIRAP-mediated NF-κB activity,TIRAP-GyrB,low μM concentrations
same,EC50,RAW264.7 cells,13.2 ± 2.4 µM
same,RBA ERα,[2],12 ± 2
same,block of NF-κB- and MAPK-pathway activation downstream of R848,TLR7 [3],not completely
same,block of IκBα degradation and MAPK phosphorylation after CpG-DNA,TLR9 [4],almost completely
same,interaction of the DD-domain with full length MyD88,[5],but not the DD-domain
same,"TNFα release, Pam3Cys (TLR2)",TLR2,interfered with TNFα release
same,inhibition of MyD88-mediated NF-κB activity,MyD88-GyrB,low μM concentrations
same,"TNFα release, Resiquimod (R848; TLR7)",TLR7 [6],interfered with TNFα release
same,Curdlan-induced cell activation,Dectin-1 [7],remained largely unaffected
same,recruitment of endogenous MyD88 and IRAK4 to GyrB-MyD88,MyD88 homodimerization,inhibited recruitment of endogenous MyD88 and IRAK4
same,TNFα release induced by Curdlan,Dectin-1 [8],did not reduce TNFα release
same,"TNFα release, LPS (TLR4)",TLR4,interfered with TNFα release
same,"recruitment of activation-dependent MyD88-interacting proteins, including IRAK4",MyD88 signaling complex,almost completely blocked recruitment
same,"TNFα release, CpG-DNA (TLR9)",TLR9 [9],interfered with TNFα release
same,RBA ERβ,[10],0.05 ± 0.01
"CC[C@@H]1[C@H](F)C(=O)N[C@@H]1COc1nccc2cc(C(N)=O)c(OC)cc12 [Pf-06650833, 1-{[(2S,3S,4S)-3-Ethyl-4-fluoro-5-oxopyrrolidin-2-yl]methoxy}−7-methoxyisoquinoline-6-carboxamide]",IC50,R848-induced PBMC,0.0024 µM
NC(=O)[C@H]1CCS[C@@H]2C[C@]3(CCCN3C(=O)Cc3ccc(NC(=O)COc4ccc(Cl)cc4Cl)cc3)C(=O)N12 [ST2825],IC50,[11],> 10 µM

# From paper PMC7195875 (Science signaling, 2018)
